Results on 17 compounds are retold here after ChEMBL document CHEMBL1134856, “SAR of 2,6-diamino-3,5-difluoropyridinyl substituted heterocycles as novel p38MAP kinase inhibitors” (Bioorg Med Chem Lett, 2002).

Series [1] has as its target T1, Prostaglandin G/H synthase 1 (Ovis aries, UniProt P05979).
T1 sequence (P05979 whole entry): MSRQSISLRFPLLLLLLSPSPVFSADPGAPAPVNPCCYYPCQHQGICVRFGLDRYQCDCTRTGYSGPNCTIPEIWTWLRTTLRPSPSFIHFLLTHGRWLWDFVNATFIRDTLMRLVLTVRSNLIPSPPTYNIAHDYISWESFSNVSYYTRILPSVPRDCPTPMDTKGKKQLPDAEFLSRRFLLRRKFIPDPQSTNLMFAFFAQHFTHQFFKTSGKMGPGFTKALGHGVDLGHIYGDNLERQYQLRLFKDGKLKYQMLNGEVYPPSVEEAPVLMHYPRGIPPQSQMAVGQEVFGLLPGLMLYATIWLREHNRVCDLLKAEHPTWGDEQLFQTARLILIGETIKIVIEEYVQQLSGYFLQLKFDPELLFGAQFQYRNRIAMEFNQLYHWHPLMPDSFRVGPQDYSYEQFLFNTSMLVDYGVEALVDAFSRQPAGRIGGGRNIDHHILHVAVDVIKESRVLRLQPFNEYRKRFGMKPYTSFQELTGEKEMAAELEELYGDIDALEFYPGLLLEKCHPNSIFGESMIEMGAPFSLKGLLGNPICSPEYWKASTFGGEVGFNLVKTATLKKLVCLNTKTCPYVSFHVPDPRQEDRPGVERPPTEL
Description: […] inhibition of ram seminal vesicle Prostaglandin G/H synthase 1 activity by determining PGE-2 by RIA.

A further series concerns PBMC. As to the kind of experiment: Inhibition of LPS-stimulated TNF-alpha release from human peripheral blood mononuclear cells. Format: functional, cell-based. In a few lines:
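Human peripheral blood mononuclear cells from healthy volunteers were incubated with inhibitor and stimulated with LPS/IFN-γ for 3 h. TNF-α in the supernatants was determined by ELISA.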

The target of series [2] is Mitogen-activated protein kinase 14 (Mus musculus, UniProt P47811). Description: […] inhibition of murine Mitogen-activated protein kinase p38 alpha activity, GST-ATF-2 as substrate in the presence of 120 uM ATP. In outline: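 Phosphorylated His-tagged p38α MAP kinase of murine origin was used at 10 ng/well. Immobilised GST-ATF-2 served as substrate, with 120 μM cold ATP.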
Mitogen-activated protein kinase 14, sequence (P47811 whole entry): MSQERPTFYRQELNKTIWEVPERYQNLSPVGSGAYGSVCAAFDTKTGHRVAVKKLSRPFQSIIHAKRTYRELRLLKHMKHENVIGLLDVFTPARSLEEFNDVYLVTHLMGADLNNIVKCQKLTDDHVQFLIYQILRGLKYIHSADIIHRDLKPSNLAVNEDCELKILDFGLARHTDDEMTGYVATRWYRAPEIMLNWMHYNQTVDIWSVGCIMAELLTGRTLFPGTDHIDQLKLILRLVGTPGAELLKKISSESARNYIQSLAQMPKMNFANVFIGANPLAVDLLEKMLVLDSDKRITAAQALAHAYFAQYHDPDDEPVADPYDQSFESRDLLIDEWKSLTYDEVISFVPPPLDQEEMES

In a further series the test system is Mus musculus. Description: Inhibition of LPS induced TNF-alpha release in mice at 10 mg/kg peroral dose. The note with it: route oral. Format: functional. In a few lines:
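Female OF1 mice, 8 weeks old, received compound by oral gavage in DMSO/corn oil. One hour after dosing, LPS (20 mg/kg) was given iv. Blood was collected 1 h later, and plasma TNF-α was measured by mouse-specific ELISA.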

Series [3] relates to Rattus norvegicus. As to the kind of experiment: Tested for inhibition of swelling in adjuvant induced arthritis rat at 25 mg/kg per orally. Format: functional. The note with it: route oral. In a few lines: (§1)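 Adjuvant-induced arthritis: female Wistar rats were immunised with Mycobacterium tuberculosis on day 0. They were dosed orally at 2 × 25 mg/kg per day from day 14 to day 20. Joint swelling was measured on day 20.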

For series [4], the system named is Rattus norvegicus. Description: Tested for inhibition of swelling in adjuvant induced arthritis rat at 25 mg/kg per orally; Toxic. Format: functional. The note with it: po. In outline:
as §1

The nature of series [5]: Tested for the Cmax in rat at 10 mg/kg per orally. The note with it: in vivo, po. The series is classed as ADME, organism-based. Also noted: dose 10 mg/kg, route oral.
Series [6] deals with Rattus norvegicus. Description: Dose-dependent protective activity at 30 mg/kg (po, b.i.d.) on cartilage damage in hind paws of CIA-rats. Format: functional.
The subject of series [7] is Rattus norvegicus. Description: Dose-dependent protective activity at 10 mg/kg (po, b.i.d.) on infiltration of cells in hind paws of CIA-rats. The series is classed as functional.
Series [8] relates to Rattus norvegicus. As to the kind of experiment: Dose-dependent protective activity at 10 mg/kg (po, b.i.d.) on bone apposition in hind paws of CIA-rats. The series is classed as functional.
Series [9] is described as follows: Tested for the bioavailability in rat. The series is classed as ADME, organism-based. The note with it: in vivo.
For series [10], the species on record is Rattus norvegicus. Description: Inhibition of LPS induced TNF-alpha release in rats. The series is classed as functional.
For series [11], the system named is Rattus norvegicus. Description: Tested for inhibition of swelling in adjuvant induced arthritis rat at 25 mg/kg perorally b.i.d. The series is classed as functional. The note with it: route oral. In outline:
as §1

Series [12] deals with Rattus norvegicus. Description: Dose-dependent protective activity at 30 mg/kg (po, b.i.d.) in loss of proteoglycans in hind paws of CIA-rats. The series is classed as functional.
The subject of series [13] is Rattus norvegicus. As to the kind of experiment: Dose-dependent protective activity at 10 mg/kg (po, b.i.d.) in loss of proteoglycans in hind paws of CIA-rats. The series is classed as functional.
Series [14] deals with Rattus norvegicus. As to the kind of experiment: Dose-dependent protective activity at 3 mg/kg (po, b.i.d.) on cartilage damage in hind paws of CIA-rats. Format: functional.
The test system of series [15] is Rattus norvegicus. As to the kind of experiment: Dose-dependent protective activity at 10 mg/kg (po, b.i.d.) on cartilage damage in hind paws of CIA-rats. Format: functional.
Series [16] relates to Rattus norvegicus. As to the kind of experiment: Dose-dependent protective activity at 30 mg/kg (po, b.i.d.) on bone apposition in hind paws of CIA-rats. Format: functional.
For series [17], the species on record is Rattus norvegicus. As to the kind of experiment: Tested for inhibition of paw swelling in collagen induced arthritis in rat, perorally q.d. The series is classed as functional. The note with it: po. In a few lines: (§2)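 Female WAGxBUF/F1 rats were immunised intradermally with bovine nasal septum type II collagen in Freund's incomplete adjuvant; swelling began about 10 days later. Oral dosing, once or twice daily, started on day 13 and continued for 10 days. Read-out was paw swelling, with ED50 values reported.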

The test system of series [18] is Rattus norvegicus. As to the kind of experiment: Dose-dependent protective activity at 3 mg/kg (po, b.i.d.) in loss of proteoglycans in hind paws of CIA-rats. The series is classed as functional.
The test system of series [19] is Rattus norvegicus. Description: Dose-dependent protective activity at 3 mg/kg (po, b.i.d.) on bone apposition in hind paws of CIA-rats. The series is classed as functional.
For series [20], the system named is Rattus norvegicus. Description: Dose-dependent protective activity at 30 mg/kg (po, b.i.d.) on infiltration of cells in hind paws of CIA-rats. The series is classed as functional.
Series [21] has as its system Rattus norvegicus. As to the kind of experiment: Dose-dependent protective activity at 3 mg/kg (po, b.i.d.) on infiltration of cells in hind paws of CIA-rats. Format: functional.
The species named for the next series is Homo sapiens. Description: Inhibition of LPS-stimulated TNF-alpha release from human whole blood. Format: functional.
Series [22] can be described thus: Tested for the half life in rat. Format: ADME, organism-based. The note with it: in vivo.
For series [23], the species on record is Rattus norvegicus. Description: Tested for inhibition of paw swelling in collagen induced arthritis in rat, perorally b.i.d. The note with it: oral. The series is classed as functional. In a few lines:
as §2

The structures appear in SMILES notation.

`Nc1nc(N)c(F)c(-c2cc(-c3ccncc3)c(-c3ccc(F)cc3)[nH]2)c1F`: the IC50 in [1] was 6300 nM; in the series on PBMC, 18 nM; in series [2], 4 nM.

In the case of `Nc1nc(N)c(F)c(-c2nc(-c3cccc(C(F)(F)F)c3)c(-c3ccncc3)[nH]2)c1F`, the inhibition in vivo at 10 mg/kg in the series on Mus musculus was determined as 21%. The results for the IC50 (in [1]; with PBMC; in series [2]) were 100000 nM, 54 nM and 470 nM, respectively.

Consider `Nc1nc(N)c(F)c(-c2nc(-c3ccc(F)cc3)c(-c3ccncc3)o2)c1F`, for which, in the series with Mus musculus, 10 mg/kg produced 81% inhibition in vivo. For the same compound, the inhibition in vivo at 25 mg/kg in the series with Rattus norvegicus [3] came out at 19%. Also, the concentration for half-maximal inhibition (IC50) in series [1] was determined as 100000 nM; in the series with PBMC, 373 nM; in series [2], 400 nM.

`Fc1ccc(-c2nn(-c3c(F)c(F)nc(F)c3F)nc2-c2ccncc2)cc1`: the IC50 in [1] and in series [2] was 10000 nM each time.

As to `Nc1nc(N)c(F)c(-n2nc(-c3ccncc3)c(-c3ccc(F)cc3)n2)c1F`, the IC50 came out at 45000 nM in series [1] and 210 nM in [2].

The compound `Nc1nc(N)c(F)c(-c2nc(-c3ccncc3)c(-c3cc4ccccc4o3)[nH]2)c1F` registered an inhibition in vivo at 10 mg/kg with Mus musculus of 1.8%. Besides, the IC50 in [1] is 100000 nM; with PBMC, 27 nM; in [2], 5 nM.

Consider `Nc1nc(N)c(F)c(-c2nc(-c3ccc(F)cc3)c(-c3ccncc3)s2)c1F`, for which the IC50 in [1] amounted to 100000 nM; in the series with PBMC it was 31 nM; in [2], 140 nM.

As to `Nc1nc(F)c(F)c(-c2nc(-c3ccncc3)c(-c3ccc(F)cc3)[nH]2)c1F`, at 10 mg/kg the inhibition in vivo in the series on Mus musculus was 64%. The IC50 in series [1] was 100000 nM; with PBMC, 44 nM; in series [2], 4 nM. The inhibition in vivo at 25 mg/kg in the series on Rattus norvegicus [4] was 71%.

As for `Fc1ccc(-c2nc[nH]c2-c2ccncc2)cc1`, the IC50 in series [2] was 1000 nM.

As to `Nc1nc(N)c(F)c(-c2nc(-c3ccc(F)cc3)c(-c3ccncc3)[nH]2)c1F`, testing at 10 mg/kg in the series with Mus musculus gave an inhibition in vivo of 83%. Also, the highest concentration (Cmax) in series [5] was 3.12 µM. The Protective activity is reported as -58% in the series on Rattus norvegicus [6]; -37% with Rattus norvegicus [7]; -44% in the series with Rattus norvegicus [8]; -42% with Rattus norvegicus [12]; -38% with Rattus norvegicus [13]; -15% with Rattus norvegicus [14]. Further, the Protective activity with Rattus norvegicus [15] is recorded as -44%; in the series with Rattus norvegicus [16] it was -64%; in the series with Rattus norvegicus [18], -17%; in the series with Rattus norvegicus [19], -4%; with Rattus norvegicus [20], -45%; with Rattus norvegicus [21] it was -11%. Moreover, the bioavailability in series [9] was 49%. For the same compound, the ED50 came out at 4 mg/kg in the series filed under Rattus norvegicus [10], 10 mg/kg with Rattus norvegicus [11], 43 mg/kg in the series listed under Rattus norvegicus [17] and 5 mg/kg in the series filed under Rattus norvegicus [23]. The half-maximal inhibitory concentration (IC50) in [1] was more than 100000 nM; in the series on PBMC, 44 nM; in series [2] it was 16 nM; in the series filed under Homo sapiens, 250 nM. In [22], this compound showed a half-life of 1 h.

`Fc1ccc(-c2nc(-c3c(F)c(F)nc(F)c3F)oc2-c2ccncc2)cc1`: the half-maximal inhibitory concentration (IC50) in [2] came to 100000 nM.

`Fc1ccc(-c2ncsc2-c2ccncc2)cc1`: the half-maximal inhibitory concentration (IC50) in series [2] came out at 800 nM.

In the case of `Fc1ccc(-c2[nH]nnc2-c2ccncc2)cc1`, the IC50 in series [2] came out at 1300 nM.

As to `Nc1nc(N)c(F)c(-c2nc(-c3ccncc3)c(-c3ccco3)[nH]2)c1F`, 10 mg/kg produced 28% inhibition in vivo in the series on Mus musculus. In addition, the IC50 amounted to 100000 nM in [1], 294 nM in the series on PBMC and 670 nM in [2].

For the compound `Nc1nc(F)c(F)c(-c2nc(-c3ccc(F)cc3)c(-c3ccncc3)o2)c1F`, the IC50 turned out to be 100000 nM in [1], 1930 nM in the series with PBMC and 2100 nM in series [2].

`Fc1ccc(-c2[nH]c(-c3c(F)c(F)nc(F)c3F)nc2-c2ccncc2)cc1` came in with an inhibition in vivo at 10 mg/kg in the series with Mus musculus of 3%. For the same compound, the IC50 is more than 100000 nM in [1], 74 nM with PBMC and 90 nM in [2].

As for `Fc1ccc(-c2[nH]ccc2-c2ccncc2)cc1`, the half-inhibitory concentration (IC50) in series [2] turned out to be 800 nM.

By IC50 is commonly meant the concentration that inhibits the measured activity by half. As a reminder, the inhibition in vivo is how much of the control response was suppressed. Broadly, the Cmax is the peak of the concentration-time curve. A word on the bioavailability: it is dose-corrected exposure relative to a reference, in per cent. Read a low bioavailability as little systemic uptake. What is called ED50 is the dose at which the effect has come halfway, by size or by number of responders. As usually defined, the half-life is how long it takes for the measured level to halve. The low end stands for fast loss, the high end for slow loss.
